From PMC5035790 (Annals of Oncology, 2016)
Marks after values point to notes of the source that are not given here.

Test system: patients with advanced solid tumors or non-Hodgkin's lymphoma
Test: Phase I dose-escalation study: safety, tolerability, MTD, adverse events
Assay type: in vivo, human
Procedure, shortened: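 Adults with advanced solid tumours (plus NHL and type 2 diabetic expansion cohorts) received a 1-h IV infusion on days 1, 8 and 15 of 28-day cycles over 0.1–1.2 mg/kg. Accelerated titration escalated the dose by 100% per cohort. MTD was the highest dose given to six patients with ≤1 DLT. Fasting was 8 h pre- and 3 h post-start on cycle 1 day 1. AEs were assessed at planned times each cycle and at follow-up.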

[1] = diabetic expansion, 0.4 mg/kg, n=6
[2] = solid tumors expansion, 0.8 mg/kg, n=25

## COc1c(OCCCN2CCOCC2)ccc2c1N=C(NC(=O)c1cnc(N)nc1)N1CCN=C21 [copanlisib, Copanlisib]
Cohort 4, 0.8 mg/kg, n=7
  Drug-related hyperglycemia, grade 3: 4 (57) n (%)
  Drug-related hypertension, all grades: 1 (14) n (%)
  Drug-related hypertension, grade 3: 0 n (%)
  Drug-related nausea, all grades: 1 (14) n (%)
  Drug-related nausea, grade 3: 0 n (%)
  Drug-related oral cavity mucositis, all grades: 0 n (%)
  Drug-related oral cavity mucositis, grade 3: 0 n (%)
  Drug-related rash/desquamation, all grades: 0 n (%)
  Drug-related rash/desquamation, grade 3: 0 n (%)
  Drug-related vomiting, all grades: 1 (14) n (%)
  Drug-related vomiting, grade 3: 0 n (%)
Cohort 5, 1.2 mg/kg, n=3
  Any drug-related AE: 3 (100) n (%)
  Drug-related AEs of grade 3: 2 (67) n (%)
  Drug-related AEs of grade 4: 1 (33) n (%)
  Drug-related diarrhea, all grades: 0 n (%)
  Drug-related diarrhea, grade 3: 0 n (%)
  Drug-related fatigue, all grades: 0 n (%)
  Drug-related fatigue, grade 3: 0 n (%)
  Drug-related hyperglycemia, all grades: 3 (100) n (%)
  Drug-related hyperglycemia, grade 3: 1 (33) n (%)
  Drug-related hypertension, all grades: 0 n (%)
  Drug-related hypertension, grade 3: 0 n (%)
  Drug-related nausea, all grades: 1 (33) n (%)
  Drug-related nausea, grade 3: 0 n (%)
  Drug-related oral cavity mucositis, all grades: 0 n (%)
  Drug-related oral cavity mucositis, grade 3: 0 n (%)
  Drug-related rash/desquamation, all grades: 0 n (%)
  Drug-related rash/desquamation, grade 3: 0 n (%)
  Drug-related vomiting, all grades: 1 (33) n (%)
  Drug-related vomiting, grade 3: 0 n (%)
[1]
  Any drug-related AE: 5 (83) n (%)
  Drug-related AEs of grade 3: 3 (50) n (%)
  Drug-related AEs of grade 4: 0 n (%)
  Drug-related diarrhea, all grades: 1 (17) n (%)
  Drug-related diarrhea, grade 3: 0 n (%)
  Drug-related fatigue, all grades: 0 n (%)
  Drug-related fatigue, grade 3: 0 n (%)
  Drug-related hyperglycemia, all grades: 1 (17) n (%)
  Drug-related hyperglycemia, grade 3: 1 (17) n (%)
  Drug-related hypertension, all grades: 2 (33) n (%)
  Drug-related hypertension, grade 3: 2 (33) n (%)
  Drug-related nausea, all grades: 2 (33) n (%)
  Drug-related nausea, grade 3: 0 n (%)
  Drug-related oral cavity mucositis, all grades: 0 n (%)
  Drug-related oral cavity mucositis, grade 3: 0 n (%)
  Drug-related rash/desquamation, all grades: 1 (17) n (%)
  Drug-related rash/desquamation, grade 3: 1 (17) n (%)
  Drug-related vomiting, all grades: 0 n (%)
  Drug-related vomiting, grade 3: 0 n (%)
During the study
  diabetic ketoacidosis: no patients
Laboratory finding
  patients with elevated aminotransferase grade ≥3: five
n=57
  patients who discontinued because of AEs: Four
n=57, text
  hyperglycemia grade 4, regardless of causality: 2%
Six of 57 patients
  serious drug-related AEs: 11%
[2]
  Any drug-related AE: 20 (80) n (%)
  Drug-related AEs of grade 3: 12 (48) n (%)
  Drug-related AEs of grade 4: 0 n (%)
  Drug-related diarrhea, all grades: 2 (8) n (%)
  Drug-related diarrhea, grade 3: 0 n (%)
  Drug-related fatigue, all grades: 2 (8) n (%)
  Drug-related fatigue, grade 3: 0 n (%)
  Drug-related hyperglycemia, all grades: 15 (60) n (%)
  Drug-related hyperglycemia, grade 3: 8 (32) n (%)
  Drug-related hypertension, all grades: 5 (20) n (%)
  Drug-related hypertension, grade 3: 2 (8) n (%)
  Drug-related nausea, all grades: 7 (28) n (%)
  Drug-related nausea, grade 3: 0 n (%)
  Drug-related oral cavity mucositis, all grades: 2 (8) n (%)
  Drug-related oral cavity mucositis, grade 3: 0 n (%)
  Drug-related rash/desquamation, all grades: 6 (24) n (%)
  Drug-related rash/desquamation, grade 3: 2 (8) n (%)
  Drug-related vomiting, all grades: 3 (12) n (%)
  Drug-related vomiting, grade 3: 0 n (%)
total, n=57
  Any drug-related AE: 49 (86) n (%)
  Drug-related AEs of grade 3: 29 (51) n (%)
  Drug-related AEs of grade 4: 2 (4)^b n (%)
  Drug-related diarrhea, all grades: 9 (16) n (%)
  Drug-related diarrhea, grade 3: 1 (2) n (%)
  Drug-related fatigue, all grades: 6 (11) n (%)
  Drug-related fatigue, grade 3: 0 n (%)
  Drug-related hyperglycemia, all grades: 36 (63) n (%)
  Drug-related hyperglycemia, grade 3: 17 (30) n (%)
  Drug-related hypertension, all grades: 12 (21) n (%)
  Drug-related hypertension, grade 3: 8 (14) n (%)
  Drug-related nausea, all grades: 21 (37) n (%)
  Drug-related nausea, grade 3: 0 n (%)
  Drug-related oral cavity mucositis, all grades: 6 (11) n (%)
  Drug-related oral cavity mucositis, grade 3: 0 n (%)
  Drug-related rash/desquamation, all grades: 9 (16) n (%)
  Drug-related rash/desquamation, grade 3: 4 (7) n (%)
  Drug-related vomiting, all grades: 7 (12) n (%)
  Drug-related vomiting, grade 3: 0 n (%)
Two patients, three events
  patients with drug-related grade 4 AEs: 4%
